Results from ChEMBL document CHEMBL3526107, “In vivo-formed versus preformed metabolite kinetics of trans-resveratrol-3-sulfate and trans-resveratrol-3-glucuronide” (Drug Metab Dispos, 2012).

Columns and labels:
Format in all cases: ADME, organism-based
[1] = AUC (0 to t) in C57BL/6 mouse at 5 mg/kg administered intraarterially by LC-MS/MS analysis; design: dose 5 mg/kg, route intra-arterial; settings: plasma
Summary of the method: (§1)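 Carotid-cannulated male C57BL/6 mice, food withheld for the first 10 h, dosed at 5 mg/kg intraarterially in saline; n = 4. Serial plasma samples taken 2.5–600 min are analysed by LC-MS/MS in negative ESI mode after methanol precipitation with acetaminophen as IS. Noncompartmental analysis uses linear trapezoidal AUC, with Cl = Dose/AUC0-inf, Vss = Cl×MRT, and t1/2 = 0.693/k.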

[2] = AUC (0 to infinity) in C57BL/6 mouse at 5 mg/kg administered intraarterially by LC-MS/MS analysis; design: time infinity, dose 5 mg/kg, route intra-arterial; settings: plasma; summary of the method: as §1
[3] = Clearance in C57BL/6 mouse at 5 mg/kg administered intraarterially by LC-MS/MS analysis; design: dose 5 mg/kg, route intra-arterial; settings: in vivo; summary of the method: as §1
[4] = Volume of distribution at steady state in C57BL/6 mouse at 5 mg/kg administered intraarterially by LC-MS/MS analysis; design: dose 5 mg/kg, route intra-arterial; settings: in vivo, read-out: Vdss; summary of the method: as §1
[5] = Terminal half life in C57BL/6 mouse at 5 mg/kg administered intraarterially by LC-MS/MS analysis; design: dose 5 mg/kg, route intra-arterial; settings: in vivo, read-out: beta t1/2; summary of the method: as §1
[6] = Cmax in C57BL/6 mouse at 5 mg/kg administered intraarterially by LC-MS/MS analysis; design: dose 5 mg/kg, route intra-arterial; settings: in vivo; summary of the method: as §1
[7] = Tmax in C57BL/6 mouse at 5 mg/kg administered intraarterially by LC-MS/MS analysis; design: dose 5 mg/kg, route intra-arterial; settings: in vivo; summary of the method: as §1
[8] = AUC (0 to t) in C57BL/6 mouse at 3.5 mg/kg administered intraarterially by LC-MS/MS analysis; design: dose 3.5 mg/kg, route intra-arterial; settings: plasma
Summary of the method: (§2)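 Single 3.5 mg/kg intraarterial bolus in saline via carotid cannula to fasted male C57BL/6 mice; n = 4. Blood (20 µl) is drawn serially over 2.5–600 min and at 24 h. Plasma with ascorbic acid is precipitated with methanol containing acetaminophen IS, then quantified by negative-mode LC-MS/MS. Noncompartmental parameters: trapezoidal AUC, Cl = Dose/AUC0-inf, Vss = Cl×MRT0-inf, t1/2 = 0.693/terminal slope.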

[9] = AUC (0 to infinity) in C57BL/6 mouse at 3.5 mg/kg administered intraarterially by LC-MS/MS analysis; design: time infinity, dose 3.5 mg/kg, route intra-arterial; settings: plasma; summary of the method: as §2
[10] = Clearance in C57BL/6 mouse at 3.5 mg/kg administered intraarterially by LC-MS/MS analysis; design: dose 3.5 mg/kg, route intra-arterial; settings: in vivo; summary of the method: as §2
[11] = Volume of distribution at steady state in C57BL/6 mouse at 3.5 mg/kg administered intraarterially by LC-MS/MS analysis; design: dose 3.5 mg/kg, route intra-arterial; settings: in vivo, read-out: Vdss; summary of the method: as §2
[12] = Terminal half life in C57BL/6 mouse at 3.5 mg/kg administered intraarterially by LC-MS/MS analysis; design: dose 3.5 mg/kg, route intra-arterial; settings: in vivo, read-out: beta t1/2; summary of the method: as §2
[13] = Cmax in C57BL/6 mouse at 3.5 mg/kg administered intraarterially by LC-MS/MS analysis; design: dose 3.5 mg/kg, route intra-arterial; settings: in vivo; summary of the method: as §2
[14] = Tmax in C57BL/6 mouse at 3.5 mg/kg administered intraarterially by LC-MS/MS analysis; design: dose 3.5 mg/kg, route intra-arterial; settings: in vivo; summary of the method: as §2
[15] = AUC (0 to t) in C57BL/6 mouse at 15 mg/kg administered intraarterially by LC-MS/MS analysis; design: dose 15 mg/kg, route intra-arterial; settings: plasma
Summary of the method: (§3)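 Male C57BL/6 mice (20–25 g), fasted for the first 10 h of sampling. Single 15 mg/kg bolus in 20% 2-hydroxypropyl-β-cyclodextrin in saline via carotid artery cannula. Serial 20 µl blood draws from 2.5 to 600 min, plus 24 h; n = 5. Plasma is methanol-precipitated (acetaminophen IS) and run on negative-ESI LC-MS/MS. Noncompartmental analysis: linear trapezoidal AUC, Cl = Dose/AUC0-inf, Vss = Cl×MRT, t1/2 = 0.693/k.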

[16] = AUC (0 to infinity) in C57BL/6 mouse at 15 mg/kg administered intraarterially by LC-MS/MS analysis; design: time infinity, dose 15 mg/kg, route intra-arterial; settings: plasma; summary of the method: as §3
[17] = Clearance in C57BL/6 mouse at 15 mg/kg administered intraarterially by LC-MS/MS analysis; design: dose 15 mg/kg, route intra-arterial; settings: in vivo; summary of the method: as §3
[18] = Volume of distribution at steady state in C57BL/6 mouse at 15 mg/kg administered intraarterially by LC-MS/MS analysis; design: dose 15 mg/kg, route intra-arterial; settings: in vivo, read-out: Vdss; summary of the method: as §3
[19] = Terminal half life in C57BL/6 mouse at 15 mg/kg administered intraarterially by LC-MS/MS analysis; design: dose 15 mg/kg, route intra-arterial; settings: in vivo, read-out: beta t1/2; summary of the method: as §3
[20] = Cmax in C57BL/6 mouse at 15 mg/kg administered intraarterially by LC-MS/MS analysis; design: dose 15 mg/kg, route intra-arterial; settings: in vivo; summary of the method: as §3
[21] = Tmax in C57BL/6 mouse at 15 mg/kg administered intraarterially by LC-MS/MS analysis; design: dose 15 mg/kg, route intra-arterial; settings: in vivo; summary of the method: as §3

O=S(=O)(O)Oc1cc(O)cc(/C=C/c2ccc(O)cc2)c1
AUC(0-t) [1]: 4.05 µM·h
AUC(0-inf) [2]: 4.26 µM·h
clearance [3]: 76.3 mL/min/kg
Vd [4]: 6.37 L/kg
half-life [5]: 2.13 h
Cmax [6]: 14.8 µM
Tmax [7]: 2.5 min

O=C(O)[C@H]1O[C@@H](Oc2cc(O)cc(/C=C/c3ccc(O)cc3)c2)[C@H](O)[C@@H](O)[C@@H]1O
AUC(0-t) [8]: 10.8 µM·h
AUC(0-inf) [9]: 11.8 µM·h
clearance [10]: 13.8 mL/min/kg
Vd [11]: 4.55 L/kg
half-life [12]: 4.54 h
Cmax [13]: 27.8 µM
Tmax [14]: 2.5 min

Oc1ccc(/C=C/c2cc(O)cc(O)c2)cc1 [RESVERATROL]
AUC(0-t) [15]: 8.5 µM·h
AUC(0-inf) [16]: 9.85 µM·h
clearance [17]: 119 mL/min/kg
Vd [18]: 37.6 L/kg
half-life [19]: 3.18 h
Cmax [20]: 15.3 µM
Tmax [21]: 2.5 min
